# Measured values from ChEMBL document CHEMBL1126808, “Asymmetric synthesis and biological evaluation of beta-L-(2R,5S)- and alpha-L-(2R,5R)-1,3-oxathiolane-pyrimidine and -purine nucleosides as potential anti-HIV agents” (J Med Chem, 1993).
# Assays:
# [1] = system: Human immunodeficiency virus 1; assay: Cytotoxicity against human peripheral blood mononuclear (PBM) cells […]; format: functional
# Procedure, shortened: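 Uninfected PHA-stimulated human PBM cells were cultured with or without drug, then aliquots were counted in trypan blue. IC50 came from a median-effect plot of dose–effect data.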
# [2] = system: Human immunodeficiency virus; assay: Anti-HIV-1 activity against human peripheral blood mononuclear (PBM) cells infected with HIV-1 strain LAV; format: functional, organism-based
# Procedure, shortened: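 Mitogen-stimulated human PBM cells infected with HIV-1 LAV at MOI 0.1 (titred by limiting dilution in PBM cells). Compounds were diluted into medium from 40 mM DMSO stocks (final DMSO <0.25%) and added about 45 min after infection. Read-out was supernatant RT level. EC50 came from a median-effect plot of dose–effect data.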
EC50 ([2]; Human immunodeficiency virus 1),EC50 [2],Structure (SMILES),IC50 [1]
2.75 µM,,OC[C@@H]1O[C@@H](n2cnc3c(Cl)ncnc32)CS1,> 100 µM
1.01 µM,,Nc1ncnc2c1ncn2[C@@H]1CS[C@H](CO)O1,> 100 µM
121 µM,,O=c1[nH]c(=O)n([C@H]2CS[C@H](CO)O2)cc1Br,> 100 µM
0.43 µM,,Nc1nc(=O)n([C@H]2CS[C@H](CO)O2)cc1F,> 100 µM
4.4 µM,,Cc1cn([C@H]2CS[C@H](CO)O2)c(=O)[nH]c1=O,> 100 µM
0.45 µM,,Cc1cn([C@H]2CS[C@H](CO)O2)c(=O)nc1N,> 100 µM
9.8 µM,,Nc1nc(Cl)c2ncn([C@@H]3CS[C@H](CO)O3)c2n1,> 100 µM
34.3 µM,,Cc1cn([C@@H]2CS[C@H](CO)O2)c(=O)[nH]c1=O,> 100 µM
> 100 µM,,OC[C@@H]1O[C@H](n2cnc3c(O)ncnc32)CS1,> 100 µM
42.1 µM,,Nc1nc(Cl)c2ncn([C@H]3CS[C@H](CO)O3)c2n1,> 100 µM
> 100 µM,,O=c1[nH]c(=O)n([C@H]2CS[C@H](CO)O2)cc1Cl,> 100 µM
157 µM,,O=c1[nH]c(=O)n([C@H]2CS[C@H](CO)O2)cc1I,> 100 µM
11.7 µM,,O=c1ccn([C@@H]2CS[C@H](CO)O2)c(=O)[nH]1,> 100 µM
> 100 µM,,OC[C@@H]1O[C@@H](n2cnc3c(O)ncnc32)CS1,> 100 µM
31.8 µM,,Nc1nc(=O)n([C@@H]2CS[C@H](CO)O2)cc1Cl,> 100 µM
> 100 µM,,O=c1[nH]c(=O)n([C@@H]2CS[C@H](CO)O2)cc1F,> 100 µM
> 100 µM,,Nc1nc(=O)n([C@H]2CS[C@H](CO)O2)cc1Br,> 100 µM
> 100 µM,,O=c1[nH]c(=O)n([C@@H]2CS[C@H](CO)O2)cc1Cl,> 100 µM
92.9 µM,,O=c1[nH]c(=O)n([C@@H]2CS[C@H](CO)O2)cc1I,> 100 µM
10.2 µM,,Nc1nc(O)c2ncn([C@@H]3CS[C@H](CO)O3)c2n1,> 100 µM

EC50 ([2]; Human immunodeficiency virus 1),EC50 [2],Structure (SMILES),IC50 [1]
15 µM,,CNc1ncnc2c1ncn2[C@@H]1CS[C@H](CO)O1,> 100 µM
1.44 µM,,OC[C@@H]1O[C@H](n2cnc3c(Cl)ncnc32)CS1,> 100 µM
13 µM,,CNc1ncnc2c1ncn2[C@H]1CS[C@H](CO)O1,> 100 µM
78.9 µM,,Nc1ncnc2c1ncn2[C@H]1CS[C@H](CO)O1,> 100 µM
16.3 µM,,Nc1nc(F)nc2c1ncn2[C@@H]1CS[C@H](CO)O1,> 100 µM
0.14 µM,,Nc1nc(=O)n([C@@H]2CS[C@H](CO)O2)cc1I,> 100 µM
2.51 µM,,Nc1nc(=O)n([C@@H]2CS[C@H](CO)O2)cc1Br,> 100 µM
> 100 µM,,O=c1[nH]c(=O)n([C@H]2CS[C@H](CO)O2)cc1F,> 100 µM
15.8 µM,,Nc1nc(F)nc2c1ncn2[C@H]1CS[C@H](CO)O1,> 100 µM
1.9 µM,,Cc1cn([C@@H]2CS[C@H](CO)O2)c(=O)nc1N,> 100 µM
32.8 µM,,O=c1ccn([C@H]2CS[C@H](CO)O2)c(=O)[nH]1,> 100 µM
> 100 µM,,O=c1[nH]c(=O)n([C@@H]2CS[C@H](CO)O2)cc1Br,> 100 µM
> 100 µM,,Nc1nc(=O)n([C@H]2CS[C@H](CO)O2)cc1I,> 100 µM
> 100 µM,,Nc1nc(O)c2ncn([C@H]3CS[C@H](CO)O3)c2n1,> 100 µM
> 100 µM,,Nc1nc(=O)n([C@H]2CS[C@H](CO)O2)cc1Cl,> 100 µM
,0.0018 µM,Nc1ccn([C@@H]2CS[C@H](CO)O2)c(=O)n1 (stereo in doubt; 13) [LAMIVUDINE],
,10.1 µM,Nc1ccn([C@@H]2CS[C@H](CO)O2)c(=O)n1 (stereo in doubt; 14) [LAMIVUDINE],> 100 µM
,0.21 µM,Nc1ccn([C@@H]2CS[C@H](CO)O2)c(=O)n1 (stereo in doubt; form 1) [LAMIVUDINE],
,0.06 µM,Nc1ccn([C@@H]2CS[C@H](CO)O2)c(=O)n1 (stereo in doubt; form 2) [LAMIVUDINE],
0.0013 µM,,Nc1nc(=O)n([C@@H]2CS[C@H](CO)O2)cc1F [EMTRICITABINE],> 100 µM

Structure (SMILES),EC50 ([2]; Human immunodeficiency virus 1),EC50 [2],IC50 [1]
Cc1cn([C@H]2C[C@H](N=[N+]=[N-])[C@@H](CO)O2)c(=O)[nH]c1=O [ZIDOVUDINE],0.004 µM,,> 100 µM
